Reference: ChEMBL document CHEMBL1123716, “Synthesis and tumor uptake of 5-halo-1-(2'-fluoro-2'-deoxy-beta-D-ribofuranosyl)[2-14C]uracils” (J Med Chem, 1987)

Columns and labels:
[1] = system: Mus musculus; assay: Tissue distribution in BDF1 female mice bearing an implanted lewis lung tumor after intravenous injection in lung at 0.5 h.; assay type: ADME, organism-based; conditions: in vivo
Outline: (§1)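 Female BDF₁ mice (18–20 g) carrying transplanted Lewis lung tumor received 23–193 kBq of the [2-¹⁴C]-labeled nucleoside in normal saline via tail vein. The compound was stored as a dry film and reconstituted just before use. Animals were killed at set times, and tissue ¹⁴C was measured by combustion and liquid scintillation. Values are mean ± SD % injected dose per gram of wet tissue, n = 6.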

[2] = system: Mus musculus; assay: Radioactive constituent of 5-fluorouracil in urine at 2 hr time interval after intravenous injection into BDF1 female mice bearing lewis lung tumor; conditions: in vivo
[3] = system: Mus musculus; assay: Tissue distribution in BDF1 female mice bearing an implanted lewis lung tumor after intravenous injection in muscle at 1 h.; assay type: ADME, organism-based; conditions: in vivo; outline: as §1
[4] = system: Mus musculus; assay: Radioactive constituent of other in urine at 2 hr time interval after intravenous injection into BDF1 female mice bearing lewis lung tumor; assay type: ADME, organism-based; conditions: in vivo
Outline: (§2)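 Radiolabeled nucleoside given in normal saline by tail vein, 23–193 kBq per mouse, to female BDF1 mice (18–20 g) carrying transplanted Lewis lung tumor. Urine was collected when the animals were killed. Components were identified by reverse-phase HPLC with UV at 256 nm on urine spiked with reference compounds, matched to liquid scintillation counts of the eluate. Each is reported as a percent of total urine radioactivity.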

[5] = system: Mus musculus; assay: Tissue distribution in BDF1 female mice bearing an implanted lewis lung tumor after intravenous injection in muscle at 24 h.; assay type: ADME, organism-based; conditions: in vivo; outline: as §1
[6] = system: Mus musculus; assay: Tissue distribution in BDF1 female mice bearing an implanted lewis lung tumor after intravenous injection in blood at 8 h.; assay type: ADME, organism-based; conditions: in vivo
Outline: (§3)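 Female BDF1 mice (18–20 g) with implanted Lewis lung tumor received the 2-14C compound by tail vein, 23–193 kBq in normal saline, reconstituted from a dry film just before use. Animals were killed at set times and tissues taken for 14C counting by combustion and liquid scintillation. Values are percent injected dose per gram wet tissue, mean ± standard deviation, six animals.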

[7] = system: Mus musculus; assay: Tissue distribution in BDF1 female mice bearing an implanted lewis lung tumor after intravenous injection in lung at 1 h.; assay type: ADME, organism-based; conditions: in vivo; outline: as §1
[8] = system: Mus musculus; assay: Tissue distribution in BDF1 female mice bearing an implanted lewis lung tumor after intravenous injection in kidney at 1 h.; assay type: ADME, organism-based; conditions: in vivo; outline: as §3
[9] = system: Mus musculus; assay: Tissue distribution in BDF1 female mice bearing an implanted lewis lung tumor after intravenous injection in tumor at 0.25 h.; assay type: ADME, organism-based; conditions: in vivo
Outline: (§4)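 Female BDF1 mice (18–20 g) carrying a transplanted Lewis lung tumor were given 23–193 kBq of the [2-14C]-labelled nucleoside in normal saline by tail vein. Animals were killed at set times. Tissue 14C was counted by liquid scintillation, after combustion or directly. Values are percent of injected dose per gram wet tissue, as mean ± standard deviation of six animals.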

[10] = Total urine activity excreted at 0.5 hr was estimated from the measurement of loss of tissue activity; assay type: ADME, tissue-based
[11] = system: Mus musculus; assay: Tissue distribution in BDF1 female mice bearing an implanted lewis lung tumor after intravenous injection in heart at 24 h.; assay type: ADME, organism-based; conditions: in vivo; outline: as §3
[12] = system: Mus musculus; assay: Tissue distribution in BDF1 female mice bearing an implanted lewis lung tumor after intravenous injection in liver at 0.5 h.; assay type: ADME, organism-based; conditions: in vivo; outline: as §1
[13] = Total urine activity excreted at 2 hr was estimated from the measurement of loss of tissue activity; assay type: ADME, tissue-based
[14] = system: Mus musculus; assay: Tissue distribution in BDF1 female mice bearing an implanted lewis lung tumor after intravenous injection in stomach at 4 h.; assay type: ADME, organism-based; conditions: in vivo; outline: as §1
[15] = system: Mus musculus; assay: Tissue distribution in BDF1 female mice bearing an implanted lewis lung tumor after intravenous injection in git(Section of intestine) at 1 h.; assay type: ADME, organism-based; conditions: in vivo; outline: as §3
[16] = system: Mus musculus; assay: Tissue distribution in BDF1 female mice bearing an implanted lewis lung tumor after intravenous injection in blood at 1 h.; assay type: ADME, organism-based; conditions: in vivo; outline: as §3
[17] = system: Mus musculus; assay: Tissue distribution in BDF1 female mice bearing an implanted lewis lung tumor after intravenous injection in heart at 2 h.; assay type: ADME, organism-based; conditions: in vivo; outline: as §3
[18] = system: Mus musculus; assay: Tissue distribution in BDF1 female mice bearing an implanted lewis lung tumor after intravenous injection in blood at 0.25 h; assay type: ADME, organism-based; conditions: in vivo; outline: as §3
[19] = system: Mus musculus; assay: Tissue distribution in BDF1 female mice bearing an implanted lewis lung tumor after intravenous injection in heart at 1 h.; assay type: ADME, organism-based; conditions: in vivo; outline: as §3
[20] = system: Mus musculus; assay: Tissue distribution in BDF1 female mice bearing an implanted lewis lung tumor after intravenous injection in spleen at 8 h.; assay type: ADME, organism-based; conditions: in vivo; outline: as §1
[21] = system: Mus musculus; assay: Tissue distribution in BDF1 female mice bearing an implanted lewis lung tumor after intravenous injection in spleen at 4 h.; assay type: ADME, organism-based; conditions: in vivo; outline: as §1
[22] = system: Mus musculus; assay: Tissue distribution in BDF1 female mice bearing an implanted lewis lung tumor after intravenous injection in liver at 0.25 h.; assay type: ADME, organism-based; conditions: in vivo; outline: as §1
[23] = system: Mus musculus; assay: Tissue distribution in BDF1 female mice bearing an implanted lewis lung tumor after intravenous injection in bone at 0.25 h.; assay type: ADME, organism-based; conditions: in vivo; outline: as §3
[24] = system: Mus musculus; assay: Tissue distribution in BDF1 female mice bearing an implanted lewis lung tumor after intravenous injection in blood at 0.5 h.; assay type: ADME, organism-based; conditions: in vivo; outline: as §3
[25] = system: Mus musculus; assay: Tissue distribution in BDF1 female mice bearing an implanted lewis lung tumor after intravenous injection in spleen at 24 h.; assay type: ADME, organism-based; conditions: in vivo; outline: as §1
[26] = system: Mus musculus; assay: Tissue distribution in BDF1 female mice bearing an implanted lewis lung tumor after intravenous injection in stomach at 24 h.; assay type: ADME, organism-based; conditions: in vivo; outline: as §1
[27] = system: Mus musculus; assay: Radioactive constituent of other in urine at 0.5 hr time interval after intravenous injection into BDF1 female mice bearing lewis lung tumor; assay type: ADME, organism-based; conditions: in vivo; outline: as §2
[28] = system: Mus musculus; assay: Tissue distribution in BDF1 female mice bearing an implanted lewis lung tumor after intravenous injection in heart at 0.5 h.; assay type: ADME, organism-based; conditions: in vivo; outline: as §3
[29] = system: Mus musculus; assay: Tissue distribution in BDF1 female mice bearing an implanted lewis lung tumor after intravenous injection in liver at 8 h.; assay type: ADME, organism-based; conditions: in vivo; outline: as §1
[30] = system: Mus musculus; assay: Tissue distribution in BDF1 female mice bearing an implanted lewis lung tumor after intravenous injection in tumor at 2 h.; assay type: ADME, organism-based; conditions: in vivo; outline: as §4
[31] = system: Mus musculus; assay: Tissue distribution in BDF1 female mice bearing an implanted lewis lung tumor after intravenous injection in git(Section of intestine) at 24 h.; assay type: ADME, organism-based; conditions: in vivo; outline: as §3
[32] = system: Mus musculus; assay: Tissue distribution in BDF1 female mice bearing an implanted lewis lung tumor after intravenous injection in tumor at 24 h.; assay type: ADME, organism-based; conditions: in vivo; outline: as §4
[33] = system: Mus musculus; assay: Tissue distribution in BDF1 female mice bearing an implanted lewis lung tumor after intravenous injection in liver at 24 h.; assay type: ADME, organism-based; conditions: in vivo; outline: as §1
[34] = system: Mus musculus; assay: Tissue distribution in BDF1 female mice bearing an implanted lewis lung tumor after intravenous injection in git(Section of intestine) at 8 h.; assay type: ADME, organism-based; conditions: in vivo; outline: as §3
[35] = system: Mus musculus; assay: Tissue distribution in BDF1 female mice bearing an implanted lewis lung tumor after intravenous injection in blood at 4 h.; assay type: ADME, organism-based; conditions: in vivo; outline: as §3
[36] = system: Mus musculus; assay: Tissue distribution in BDF1 female mice bearing an implanted lewis lung tumor after intravenous injection in skin at 24 h.; assay type: ADME, organism-based, Skin of body; conditions: in vivo; outline: as §1
[37] = system: Mus musculus; assay: Tissue distribution in BDF1 female mice bearing an implanted lewis lung tumor after intravenous injection in muscle at 4 h.; assay type: ADME, organism-based; conditions: in vivo; outline: as §1
[38] = system: Mus musculus; assay: Tissue distribution in BDF1 female mice bearing an implanted lewis lung tumor after intravenous injection in muscle at 0.25 h; assay type: ADME, organism-based; conditions: in vivo; outline: as §1
[39] = system: Mus musculus; assay: Tissue distribution in BDF1 female mice bearing an implanted lewis lung tumor after intravenous injection in skin at 2 h.; assay type: ADME, organism-based, Skin of body; conditions: in vivo; outline: as §1

Row | Structure (SMILES) | Tissue distribution [1] | Tissue distribution [3] | Tissue distribution [5] | Tissue distribution [6] | Tissue distribution [7] | Tissue distribution [8] | Tissue distribution [9] | Tissue distribution [11] | Tissue distribution [12] | Tissue distribution [14] | Tissue distribution [15] | Tissue distribution [16] | Tissue distribution [17] | Tissue distribution [18] | Tissue distribution [19] | Tissue distribution [20] | Tissue distribution [21] | Tissue distribution [22] | Tissue distribution [24] | Tissue distribution [25] | further results
1 | O=c1[nH]c(=O)n([C@H]2O[C@@H](CO)[C@H](O)[C@H]2F)cc1F | 1.43 | 0.37 | 0.004 | 0.01 | 0.51 | 8.21 | 5.26 | 0.005 | 1.54 | 0.02 | 0.71 | 0.54 | 0.08 | 3.49 | 0.58 | 0.09 | 0.18 | 3.37 | 1.59 | 0.03 | Total radioactivity [2]: 2.8%; Total radioactivity [4]: 5.4%; Total urine activity [10]: 68%; Total urine activity [13]: 30%; Tissue distribution [23]: 1.69; Tissue distribution [26]: 0.005; Total radioactivity [27]: 5%; Tissue distribution [28]: 1.71; Tissue distribution [29]: 0.01; Tissue distribution [30]: 0.49; Tissue distribution [31]: 0.01; Tissue distribution [32]: 0.02; Tissue distribution [33]: 0.005; Tissue distribution [34]: 0.02; Tissue distribution [35]: 0.02; Tissue distribution [36]: 0.004; Tissue distribution [37]: 0.02
2 | O=c1[nH]c(=O)n([C@H]2O[C@@H](CO)[C@H](O)[C@H]2F)cc1Cl | 1.41 | 0.27 | 0.01 | 0.03 | 0.43 | 7.28 | 2.62 | 0.02 | 1.43 | 0.07 | 0.38 | 0.58 | 0.17 | 3.54 | 0.53 | 0.15 | 0.17 | 2.39 | 1.82 | 0.06 | Tissue distribution [38]: 1.48; Tissue distribution [39]: 0.13; Tissue distribution [26]: 0.01; Tissue distribution [28]: 1.56; Tissue distribution [29]: 0.03; Tissue distribution [30]: 0.34; Tissue distribution [31]: 0.02; Tissue distribution [32]: 0.03; Tissue distribution [33]: 0.02; Tissue distribution [34]: 0.04; Tissue distribution [35]: 0.06; Tissue distribution [36]: 0.01; Tissue distribution [37]: 0.05
